UHRF1 MBD2 ctr = blocks human UHRF1 binding to methylated DNA. Q96T88. UHRF1 binding to methylated oligo, TR-FRET. inhibition, % at 4.4 µM. 370,000 compounds, 0.75% hits; in the data active = inhibition above about 21%;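 note: UHRF1 SRA domain binding a hemimethylated CpG hairpin DNA probe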
MBD2 inh = blocks human MBD2 binding to methylated DNA; Q9UBB5; AID 686964; TR-FRET, MBD2 binding to methylated oligonucleotide; inhibition, % at 4.4 µM; 370,000 compounds, 0.31% hits; in the data active = inhibition above about 13%
Target sequence (Q9UBB5 whole entry, looked up): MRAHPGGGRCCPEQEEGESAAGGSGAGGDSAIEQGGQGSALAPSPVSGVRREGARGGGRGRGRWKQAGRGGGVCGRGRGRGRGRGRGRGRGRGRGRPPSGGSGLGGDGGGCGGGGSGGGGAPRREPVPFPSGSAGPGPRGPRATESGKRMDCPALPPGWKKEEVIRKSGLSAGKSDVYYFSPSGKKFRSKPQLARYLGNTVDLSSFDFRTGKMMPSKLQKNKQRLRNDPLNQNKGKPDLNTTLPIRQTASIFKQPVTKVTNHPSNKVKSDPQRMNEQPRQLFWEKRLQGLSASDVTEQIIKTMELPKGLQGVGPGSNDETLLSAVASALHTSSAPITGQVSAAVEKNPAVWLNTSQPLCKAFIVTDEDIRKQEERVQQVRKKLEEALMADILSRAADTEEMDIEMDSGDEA
LEDGF integ inh = blocks HIV-1 LEDGF/p75-dependent DNA integration; TR-FRET IN-LEDGF/p75 DNA integration, Eu/Cy5; inhibition, % at 3.7 µM; 370,000 compounds, 0.64% hits;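 active = inhibition above the screen-wide mean plus 3 SD, cut at about 13% in these data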;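 note: signal is the Cy5 over europium emission ratio at 671 and 618 nm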
TDP2 absorb = blocks human TDP2 phosphodiesterase activity; O95551; recombinant TDP2, T5PNP hydrolysis, p-nitrophenol absorbance 415 nm; inhibition, % at 12.8 µM; 370,000 compounds, 0.34% hits; AID 720702;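 active = inhibition above the mean of all tested compounds plus 3 SD, set per campaign, cut at about 25% in these data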
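Test system: Human TDP2 enzyme | Reagent: 5 mM T5PNP | Compound dosing: 12.8 µM single point, 1% DMSO | Incubation: Enzyme reaction with compound for 2 h at 37 °C | Technique: p-Nitrophenol epi absorbance | Read-out: % inhibition relative to enzyme-containing and enzyme-free wells | Benchmarks: High control without enzyme, low control DMSO plus TDP2 | Replicates: Singlicate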
IN multimer act = counter-screen for LEDGF/p75 integration inhibitors: HIV-1 integrase multimerization activators. shares compounds with LEDGF integ inh. TR-FRET HIV-1 integrase multimerization, biochemical. activation, % at 7.7 µM. 2,000 compounds, 17% hits. AID 1053131; in the data active = activation above about 8.9%
TR-FRET interf = TR-FRET optical interference, LEDGF/p75 integration counter-screen; shares compounds with LEDGF integ inh; TR-FRET optical interference counterscreen, HIV-1 IN multimerization; inhibition, % at 7.7 µM; 2,000 tested, under 10 active; AID 1053135;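 active = inhibition above the mean over all tested compounds plus 3 SD, which no compound reached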
LEDGF integ conf = LEDGF/p75-dependent HIV-1 integration inhibition, confirmation. shares compounds with LEDGF integ inh. TR-FRET LEDGF/p75-dependent HIV-1 integration, biochemical. inhibition, % at 3.7 µM. 2,000 compounds, 36% hits. AID 1053136; in the data active = inhibition above about 14%
Each line names hits and unclear results; the compound was inactive in the other large screens (follow-up assays come after a bar, where shown). The list is not random: actives were taken first. Their share in the collection is about 1.6%.

CCCN(C(=O)c1cn(C)c(=O)c2ccccc12)c1ccccc1C	none
COC(=O)C1=C(O)/C(=C\c2ccc(CNC(=O)C(=O)Nc3ccc(C)c(C)c3)o2)N=C1C	LEDGF integ inh 41.1 | IN multimer act inactive | TR-FRET interf inactive | LEDGF integ conf inactive
CC1SC(=S)N(c2ccc(N(C)C)cc2)C1=O (stereo not given)	LEDGF integ inh 20 | IN multimer act inactive | TR-FRET interf inactive | LEDGF integ conf inactive
C/C=C/C(=O)N1CC2(CC(c3cccc(NC(=O)CC)c3)=NO2)C[C@H]1C(N)=O (stereo not given in full)	none
Oc1ccc(/C=N/Nc2ncnc3c2ncn3Cc2ccccc2)cc1O	LEDGF integ inh 18 | IN multimer act 57 | TR-FRET interf inactive | LEDGF integ conf 66
O=C1c2c(O)cc(O)cc2O[C@H](c2ccc(O)c(O)c2)[C@H]1O	LEDGF integ inh 22.6 | IN multimer act inactive | TR-FRET interf inactive | LEDGF integ conf inactive
COC(=O)[C@H](CC(C)C)NC(=O)CC[C@H]1O[C@@H](n2ccc(=O)[nH]c2=O)[C@H](O)[C@@H]1O	none
CCOC(=O)C1=C(C)N(C)C(=O)NC1c1cc2c(cc1[N+](=O)[O-])OCO2 (stereo not given)	LEDGF integ inh 13.8 | IN multimer act 10.4 | TR-FRET interf inactive | LEDGF integ conf inactive
Cc1cccc(CNc2ncnc3ccc(-c4ccc5c(c4)OCO5)cc23)c1	LEDGF integ inh 15 | IN multimer act inactive | TR-FRET interf inactive | LEDGF integ conf inactive
CC1(C)OC(=O)C(=Cc2ccc(-c3ccc(Cl)c(C(=O)O)c3)o2)C(=O)O1	UHRF1 MBD2 ctr 34.6, LEDGF integ inh 15.4 | IN multimer act 15.4 | TR-FRET interf inactive | LEDGF integ conf 20.1
CCC(C(=O)OC)n1c(-c2ccccc2)nc2ccccc2c1=O (stereo not given)	none
COC1=C(N)C(=O)c2nc(C)ccc2C1=O	LEDGF integ inh 20.0 | IN multimer act inactive | TR-FRET interf inactive | LEDGF integ conf 44.4
Cc1noc(/C=C/c2ccco2)c1S(=O)(=O)N1CCC(C(=O)NCc2ccco2)CC1	LEDGF integ inh 33.1 | IN multimer act inactive | TR-FRET interf inactive | LEDGF integ conf inactive
Cc1sc2nc(SCC(=O)c3ccc(O)c(O)c3)n(C)c(=O)c2c1C	LEDGF integ inh 19.7 | IN multimer act 26.2 | TR-FRET interf inactive | LEDGF integ conf 46.3
C=CCn1c(N)c(C(=O)OC(C)(C)C)c2nc3ccccc3nc21	none
CC(=O)C1=C(O)C(=O)N(CCc2c[nH]c3ccccc23)C1c1ccco1 (stereo not given)	LEDGF integ inh 15.0 | IN multimer act inactive | TR-FRET interf inactive | LEDGF integ conf inactive
Clc1ccccc1OCCn1nnc2ccccc21	LEDGF integ inh 29.0 | IN multimer act inactive | TR-FRET interf inactive | LEDGF integ conf inactive
Cc1nn(-c2ccccc2)c(N2CCCC2)c1/C=N/NC(=O)c1cc2ccccc2cc1O	LEDGF integ inh 14 | IN multimer act inactive | TR-FRET interf inactive | LEDGF integ conf inactive
Cc1ccc(S(=O)(=O)N2CCN(C(=O)COC(=O)CCOc3cc(C)ccc3C)CC2)cc1	none
O/N=C/c1cn(-c2ccc(Cl)cc2)nn1	none
CC(=O)c1sc(NCc2ccccc2)nc1C	LEDGF integ inh 28.6 | IN multimer act inactive | TR-FRET interf inactive | LEDGF integ conf inactive
COc1cc(C(=S)N2CCOCC2)ccc1OS(=O)(=O)c1ccc(C)cc1	LEDGF integ inh 20 | IN multimer act inactive | TR-FRET interf inactive | LEDGF integ conf inactive
Cc1ccnc(NS(=O)(=O)c2cccs2)c1	none
COc1ccccc1CNc1ccc2c(c1)OC[C@H](CC(C)C)NS2(=O)=O	LEDGF integ inh 20.3 | IN multimer act inactive | TR-FRET interf inactive | LEDGF integ conf inactive
COc1ccc(N)c2c1C(=O)c1ccccc1C2=O	none
Cc1nc2c(C)c(C)c(C)c(C)c2nc1C	none
CCNC(=O)N(C)[C@H]1C[C@@H](c2ccccc2)N(C(C)=O)C[C@H]1CO	none
CCN1CCCC1CNC(=O)Cn1nc(C)n2c(cc3cc(F)ccc32)c1=O (stereo not given)	LEDGF integ inh 19.0 | IN multimer act inactive | TR-FRET interf inactive | LEDGF integ conf inactive
Cc1ccc(S(=O)(=O)N2[C@H](CC(=O)c3cccc4ccccc34)OC[C@@H]2C)cc1	LEDGF integ inh 14 | IN multimer act inactive | TR-FRET interf inactive | LEDGF integ conf inactive
Cc1cc(NC(=O)CC#N)n(-c2ccccc2)n1	LEDGF integ inh 16 | IN multimer act inactive | TR-FRET interf inactive | LEDGF integ conf inactive

Source: PubChem BioAssay (The Scripps Research Institute Molecular Screening Center)
